In ChEMBL document CHEMBL2169769, “Synthesis and biological characterization of protease-activated prodrugs of doxazolidine” (J Med Chem, 2012):
The source made the active and inactive calls. The calls are words filed in the database; no cut-off is given here.

Experiments:
MIA PaCa-2 [1] = assay: Cytotoxicity against human MIAPaCa2 cells incubated for 3 hrs measured after 3 to 4 hrs in presence of plasmin; assay type: functional, cell-based
MCF7 [2] = assay: Cytotoxicity against human MCF7 cells incubated for 3 hrs measured after 3 to 4 hrs in presence of plasmin; assay type: functional, cell-based
MCF7 [3] = assay: Cytotoxicity against human MCF7 cells incubated for 3 hrs measured after 3 to 4 hrs in absence of plasmin; assay type: functional, cell-based
MIA PaCa-2 [4] = assay: Cytotoxicity against human MIAPaCa2 cells incubated for 3 hrs measured after 3 to 4 hrs in absence of plasmin; assay type: functional, cell-based
[5] = Prodrug conversion assessed as release of human plasmin induced active dozax at 50 uM pH 7.4 in PBS by RP-HPLC; assay type: ADME; conditions: buffer, pH 7.4, 50 µM
Method in brief: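 50 µM prodrug with 1.2 µg/mL human plasmin in PBS pH 7.4 at 37 °C. Samples taken over time, ethanol-quenched, analysed by RP-HPLC at 480 nm for prodrug and dox; repeated runs fit to single-exponential association model.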

[6] = Prodrug conversion assessed as release of active dozax in absence of plasmin at 50 uM pH 7.4 in PBS by RP-HPLC; assay type: ADME; conditions: buffer, pH 7.4, 50 µM
Method in brief: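 Enzyme-free control: 50 µM prodrug in PBS at 37 °C over 24 h, RP-HPLC monitoring dox at 480 nm.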

[7] = test system: COc1cccc2c1C(=O)c1c(O)c3c(c(O)c1C2=O)C[C@@](O)(C(=O)CO)C[C@@H]3O[C@H]1C[C@H]2[C@H](OCN2C(=O)OCc2ccc(NC(=O)[C@H](CCCCN)NC(=O)[C@H](Cc3ccccc3)NC(=O)[C@@H](C)NC(=O)CNC(C)=O)cc2)[C@H](C)O1; assay: Activity of human cathepsin B assessed as enzyme catalytic turnover for compound hydrolysis at 50 uM at pH 6.5 in PBS buffer containing 10 mM N-acetylcysteine by RP-HPLC
Method in brief: (§1)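 Michaelis-Menten kinetics, substrate 10–400 µM at 37 °C. Plasmin: 0.2 U, PBS pH 7.4, 4 min. Cathepsin B: 0.08 U, PBS-NAC pH 6.5, 20 min. Quenched with equal volume ethanol, −20 °C ≥2 h, centrifuged, supernatant RP-HPLC at 480 nm. Rates (µM/min) fit by non-linear least squares; triplicates.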

[8] = test system: COc1cccc2c1C(=O)c1c(O)c3c(c(O)c1C2=O)C[C@@](O)(C(=O)CO)C[C@@H]3O[C@H]1C[C@H]2[C@H](OCN2C(=O)OCc2ccc(NC(=O)[C@H](CCCCN)NC(=O)[C@H](Cc3ccccc3)NC(=O)[C@@H](C)NC(=O)CNC(C)=O)cc2)[C@H](C)O1; assay: Activity of human cathepsin B assessed as compound hydrolysis at 50 uM at pH 6.5 in PBS buffer containing 10 mM N-acetylcysteine by RP-HPLC; method in brief: as §1
[9] = substrate: COc1cccc2c1C(=O)c1c(O)c3c(c(O)c1C2=O)C[C@@](O)(C(=O)CO)C[C@@H]3O[C@H]1C[C@H]2[C@H](OCN2C(=O)OCc2ccc(NC(=O)[C@H](CCCCN)NC(=O)[C@H](Cc3ccccc3)NC(=O)[C@@H](C)NC(=O)CNC(C)=O)cc2)[C@H](C)O1; assay: Activity of human plasmin assessed as enzyme catalytic turnover for compound hydrolysis at 50 uM at pH 7.4 in PBS buffer by RP-HPLC; method in brief: as §1
[10] = substrate: COc1cccc2c1C(=O)c1c(O)c3c(c(O)c1C2=O)C[C@@](O)(C(=O)CO)C[C@@H]3O[C@H]1C[C@H]2[C@H](OCN2C(=O)OCc2ccc(NC(=O)[C@H](CCCCN)NC(=O)[C@H](Cc3ccccc3)NC(=O)[C@@H](C)NC(=O)CNC(C)=O)cc2)[C@H](C)O1; assay: Activity of human plasmin assessed as compound hydrolysis at 50 uM at pH 7.4 in PBS buffer by RP-HPLC; method in brief: as §1

Molecule: COc1cccc2c1C(=O)c1c(O)c3c(c(O)c1C2=O)C[C@@](O)(C(=O)CO)C[C@@H]3O[C@H]1C[C@H]2[C@H](OCN2C(=O)OCc2ccc(NC(=O)[C@H](CCCCN)NC(=O)[C@H](Cc3ccccc3)NC(=O)[C@@H](C)N)cc2)[C@H](C)O1.O=P(O)(O)O
- Activity (MIA PaCa-2 [1]): Active
- Activity (MCF7 [2]): Active
- pIC50 (MCF7 [3]): Active
- pIC50 (MIA PaCa-2 [4]): Active
- Drug metabolism [5]: Active
- Stability [6]: Stable

Molecule: COc1cccc2c1C(=O)c1c(O)c3c(c(O)c1C2=O)C[C@@](O)(C(=O)CO)C[C@@H]3O[C@H]1C[C@H](NC(=O)OCc2ccc(NC(=O)[C@H](CCCCN)NC(=O)[C@H](Cc3ccccc3)NC(=O)[C@@H](C)N)cc2)[C@H](O)[C@H](C)O1
- IC50 (MCF7 [3]): < 1 µM
- pIC50 (MIA PaCa-2 [4]): inactive

Molecule: Cathepsin B (Homo sapiens) (from UniProt P07858)
- kcat [7]: 0.49 s⁻¹
- Km [8]: 108 µM
- Vmax [8]: 1.32 µM/min

B1: Plasminogen (Homo sapiens), P00747 (protein)
chain: MEHKEVVLLLLLFLKSGQGEPLDDYVNTQGASLFSVTKKQLGAGSIEECAAKCEEDEEFTCRAFQYHSKEQQCVIMAENRKSSIIIRMRDVVLFEKKVYLSECKTGNGKNYRGTMSKTKNGITCQKWSSTSPHRPRFSPATHPSEGLEENYCRNPDNDPQGPWCYTTDPEKRYDYCDILECEEECMHCSGENYDGKISKTMSGLECQAWDSQSPHAHGYIPSKFPNKNLKKNYCRNPDRELRPWCFTTDPNKRWELCDIPRCTTPPPSSGPTYQCLKGTGENYRGNVAVTVSGHTCQHWSAQTPHTHNRTPENFPCKNLDENYCRNPDGKRAPWCHTTNSQVRWEYCKIPSCDSSPVSTEQLAPTAPPELTPVVQDCYHGDGQSYRGTSSTTTTGKKCQSWSSMTPHRHQKTPENYPNAGLTMNYCRNPDADKGPWCFTTDPSVRWEYCNLKKCSGTEASVVAPPPVVLLPDVETPSEEDCMFGNGKGYRGKRATTVTGTPCQDWAAQEPHRHSIFTPETNPRAGLEKNYCRNPDGDVGGPWCYTTNPRKLYDYCDVPQCAAPSFDCGKPQVEPKKCPGRVVGGCVAHPHSWPWQVSLRTRFGMHFCGGTLISPEWVLTAAHCLEKSPRPSSYKVILGAHQEVNLEPHVQEIEVSRLFLEPTRKDIALLKLSSPAVITDKVIPACLPSPNYVVADRTECFITGWGETQGTFGAGLLKEAQLPVIENKVCNRYEFLNGRVQSTELCAGHLAGGTDSCQGDSGGPLVCFEKDKYILQGVTSWGLGCARPNKPGVYVRVSRFVTWIEGVMRNN
- kcat [9]: 2.45 s⁻¹
- Km [10]: 171 µM
- Vmax [10]: 3.76 µM/min
